The target of experiment [1] is T1, Dihydroorotate dehydrogenase (quinone), mitochondrial (Homo sapiens, UniProt Q02127). In words: Inhibition of DHODH in HEK293 cells assessed as reduction in number of viable cells at 6 to 193 uM measured upto 72 hrs by Celltiter-Glo assay. Type of experiment: cell-based. The note with it: dose 6-193 µM, time hrs <=72. The essentials:
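HEK-293 ISRE-Luc cells in DMEM with 10% FCS at 37°C, 5% CO2, treated with compound or DMSO; viable cells quantified by ATP content (CellTiter-Glo luminescence) after 24, 48 and 72 h. Expressed as percent of untreated cells at t = 0 h; means ± SD of two independent experiments.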

Experiment [2] addresses T1, Dihydroorotate dehydrogenase (quinone), mitochondrial. Description: Inhibition of DHODH in human HEK293 cells assessed as reduction in intracellular pyrimidine level measured after 24 hrs by HPLC coupled spectrophotometry. Format: cell-based. The essentials:
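HEK-293 cells plated at 1×10^6 per well, treated 24 h later with compound (80 µM final) or DMSO for 24 h. Pellets deproteinized with 6% perchloric acid, neutralized with Na2CO3, analysed by C18 HPLC at 45°C with ion-pair phosphate/MeOH gradient, detected at 254 nm against reference nucleoside calibration curves. Normalized to viable cell number and DMSO controls.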

The target is the same in experiment [3]. In words: Inhibition of DHODH in human HEK293 cells transfected with ISRE-luciferase reporter gene assessed as increase in 30 IU/ml IFN-alpha stimulated IFIT3 mRNA expression at 80 uM measured after 16 hrs by RT-qPCR analysis relative to control. Format: cell-based. The method in brief:
(§1)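 ISRE-Luc HEK cells co-treated with increasing IFN-α concentrations and DMSO or compound (80 µM) for 16 h. Total RNA extracted from 2×10^5 cells with DNase step; qPCR 35 cycles. CT values normalized to RPL13A and unstimulated controls (2^-ΔΔCT), expressed as fold change versus DMSO alone. Three independent experiments; two-way ANOVA with Bonferroni.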

The target is the same in experiment [4]. In words: Inhibition of DHODH in human HEK293 cells transfected with ISRE-luciferase reporter gene assessed as increase in 60 IU/ml IFN-alpha stimulated IFIT3 mRNA expression at 80 uM measured after 16 hrs by RT-qPCR analysis relative to control. Format: cell-based. The essentials: as §1
Experiment [5] has the same target. Description: Inhibition of DHODH in human HEK293 cells transfected with ISRE-luciferase reporter gene assessed as increase in 30 IU/ml IFN-alpha stimulated ISG15 mRNA expression at 80 uM measured after 16 hrs by RT-qPCR analysis relative to control. Type of experiment: cell-based. The method in brief: as §1
For experiment [6] the target is unchanged. Description: Inhibition of DHODH in human HEK293 cells transfected with ISRE-luciferase reporter gene assessed as increase in 125 IU/ml IFN-alpha stimulated IFIT1 mRNA expression at 80 uM measured after 16 hrs by RT-qPCR analysis relative to control. Format: cell-based. The method in brief:
as §1

Experiment [7] shares this target. Description: Inhibition of DHODH in human HEK293 cells transfected with ISRE-luciferase reporter gene assessed as increase in 250 IU/ml IFN-alpha stimulated IFIT1 mRNA expression at 80 uM measured after 16 hrs by RT-qPCR analysis relative to control. Type of experiment: cell-based. The essentials:
as §1

The target is the same in experiment [8]. In words: Inhibition of DHODH in human HEK293 cells transfected with ISRE-luciferase reporter gene assessed as increase in 125 IU/ml IFN-alpha stimulated IFIT2 mRNA expression at 80 uM measured after 16 hrs by RT-qPCR analysis relative to control. Format: cell-based. The method in brief: as §1
For experiment [9] the target is unchanged. In words: Inhibition of DHODH in human HEK293 cells transfected with ISRE-luciferase reporter gene assessed as increase in 60 IU/ml IFN-alpha stimulated […] mRNA expression at 80 uM measured after 16 hrs by RT-qPCR analysis relative to control. Type of experiment: cell-based. The essentials:
as §1

For experiment [10] the target is unchanged. In words: Inhibition of DHODH in human HEK293 cells transfected with ISRE-luciferase reporter gene assessed as increase in 30 IU/ml IFN-alpha stimulated IFITM3 mRNA expression at 80 uM measured after 16 hrs by RT-qPCR analysis relative to control. Type of experiment: cell-based. The essentials:
as §1

The target is the same in experiment [11]. Description: Inhibition of DHODH in human HEK293 cells transfected with ISRE-luciferase reporter gene assessed as increase in 125 IU/ml IFN-alpha stimulated DDX58 mRNA expression at 80 uM measured after 16 hrs by RT-qPCR analysis relative to control. Type of experiment: cell-based. The method in brief:
as §1

Experiment [12] has the same target. Description: Inhibition of DHODH in human HEK293 cells transfected with ISRE-luciferase reporter gene assessed as increase in 30 IU/ml IFN-alpha stimulated MX2 mRNA expression at 80 uM measured after 16 hrs by RT-qPCR analysis relative to control. Type of experiment: cell-based. The method in brief: as §1
Experiment [13] has the same target. In words: Inhibition of DHODH in human HEK293 cells transfected with ISRE-luciferase reporter gene assessed as increase in 60 IU/ml IFN-alpha stimulated MX2 mRNA expression at 80 uM measured after 16 hrs by RT-qPCR analysis relative to control. Format: cell-based. The method in brief: (§2)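 HEK-293 ISRE-Luc cells (DMEM, 10% FCS, 37°C, 5% CO2) were given increasing IFN-α doses together with DMSO or compound at 80 μM, then harvested at 16 h. RNA was extracted from 2×10^5 cells with DNase treatment. Transcripts were run by qPCR for 35 cycles and normalized to RPL13A and to unstimulated controls by 2^-ΔΔCT. Values are fold change versus DMSO; three independent experiments; two-way ANOVA with Bonferroni.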

Experiment [14] has the same target. In words: Inhibition of DHODH in human HEK293 cells transfected with ISRE-luciferase reporter gene assessed as increase in 60 IU/ml IFN-alpha stimulated IFIT5 mRNA expression at 80 uM measured after 16 hrs by RT-qPCR analysis relative to control. Type of experiment: cell-based. The method in brief:
as §2

The target is the same in experiment [15]. Description: Inhibition of DHODH in human HEK293 cells transfected with ISRE-luciferase reporter gene assessed as increase in 125 IU/ml IFN-alpha stimulated IFIT5 mRNA expression at 80 uM measured after 16 hrs by RT-qPCR analysis relative to control. Type of experiment: cell-based. The method in brief:
as §1

For experiment [16] the target is unchanged. In words: Inhibition of DHODH in human HEK293 cells transfected with ISRE-luciferase reporter gene assessed as increase in 250 IU/ml IFN-alpha stimulated IFIT5 mRNA expression at 80 uM measured after 16 hrs by RT-qPCR analysis relative to control. Type of experiment: cell-based. The essentials:
as §1

The target is the same in experiment [17]. Description: Inhibition of DHODH in human HEK293 cells transfected with ISRE-luciferase reporter gene assessed as increase in 250 IU/ml IFN-alpha stimulated PKR mRNA expression at 80 uM measured after 16 hrs by RT-qPCR analysis relative to control. Format: cell-based. The method in brief:
as §1

The target is the same in experiment [18]. In words: Inhibition of DHODH in human HEK293 cells transfected with ISRE-luciferase reporter gene assessed as increase in 30 IU/ml IFN-alpha stimulated PML mRNA expression at 80 uM measured after 16 hrs by RT-qPCR analysis relative to control. Format: cell-based. The method in brief:
as §1

Experiment [19] shares this target. In words: Inhibition of DHODH in human HEK-293 cells transfected with ISRE-luciferase reporter gene assessed as increase in IFN-alpha mediated cellular response after 24 hrs by luciferase reporter gene assay. The note with it: read-out: EC50.

Active and inactive are the calls of the source. No cut-off for these calls is given here.

This is an account of results in ChEMBL document CHEMBL4680118, “Cerpegin-derived furo[3,4-c]pyridine-3,4(1H,5H)-diones enhance cellular response to interferons by de novo pyrimidine biosynthesis inhibition” (Eur J Med Chem, 2020).

T1 sequence (Q02127 whole entry): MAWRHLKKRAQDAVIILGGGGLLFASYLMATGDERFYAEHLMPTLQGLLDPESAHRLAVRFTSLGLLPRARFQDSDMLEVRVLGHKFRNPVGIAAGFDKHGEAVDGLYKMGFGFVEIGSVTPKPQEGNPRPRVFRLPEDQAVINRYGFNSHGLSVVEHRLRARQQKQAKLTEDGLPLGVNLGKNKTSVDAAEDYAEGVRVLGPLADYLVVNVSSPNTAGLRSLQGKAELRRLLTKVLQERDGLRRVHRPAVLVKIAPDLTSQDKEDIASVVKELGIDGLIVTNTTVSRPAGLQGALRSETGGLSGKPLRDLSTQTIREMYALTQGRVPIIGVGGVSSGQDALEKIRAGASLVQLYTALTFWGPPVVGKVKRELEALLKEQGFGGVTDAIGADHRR

As to `O=C1OC2(CCCCC2)c2ccn(C3CC3)c(=O)c21`, the inhibition entry in experiment [1] and in experiment [2] was “Active” in each case. For the same compound, the fold change (FC) in experiment [3] stood at 39; in [4] it was 69; in experiment [5], 21; in experiment [6], 115; in [7], 145; in experiment [8], 112. The fold change (FC) in experiment [9] came to 83; in [10], 6; in experiment [11], 31; in experiment [12] it was 7; in [13], 13; in experiment [14], 3. Moreover, the fold change (FC) in experiment [15] came to 4; in [16], 5; in [17], 4; in experiment [18], 3. In addition, the EC50 in experiment [19] was found to be 44 µM.
